Assay results as given in ChEMBL document CHEMBL1138713 (Bioorg Med Chem Lett, 2004).

Tested on: Trypanosoma cruzi
Test: Ability to cause lysis of trypomastigote form of Trypanosoma cruzi was determined
Type: functional, organism-based
Summary of the method: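 Bloodstream trypomastigotes (Y strain) harvested from mice inoculated intraperitoneally with 10⁵ parasites; assay in Dulbecco's modified Eagle medium; DMSO stocks, final solvent ≤0.5%.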

Work on Cn1c([N+](=O)[O-])cnc1-c1nnc(N/N=C/c2ccc(Cl)cc2)s1 yielded an IC50 of 38.4 µM.

In the case of COc1ccc(/C=N/Nc2nnc(-c3ncc([N+](=O)[O-])n3C)s2)cc1O, the IC50 is reported as 50.5 µM.

Cn1c([N+](=O)[O-])cnc1-c1nnc(N/N=C/c2ccc(O)cc2)s1 showed an IC50 of 11.6 µM.

Cn1c([N+](=O)[O-])cnc1-c1nnc(N/N=C/c2cc(C(C)(C)C)c(O)c(C(C)(C)C)c2)s1 gave an IC50 of 33.2 µM.

Molecule Cn1c([N+](=O)[O-])cnc1-c1nnc(N/N=C/c2ccccc2)s1 has an IC50 greater than 200 µM.

For O=[N+]([O-])c1ccc(/C=N/Nc2nnc(-c3ccccc3)s2)cc1, the IC50 was greater than 200 µM.

CC(C)(C)c1cc(/C=N/Nc2nnc(-c3ccccc3)s2)cc(C(C)(C)C)c1O showed an IC50 of 136 µM.

With Oc1ccc(/C=N/Nc2nnc(-c3ccccc3)s2)cc1O the IC50 was 63.4 µM.

In the case of Cn1c([N+](=O)[O-])cnc1-c1nnc(N/N=C/c2ccc(F)cc2)s1, the IC50 is reported as greater than 200 µM.

Molecule C(=N\Nc1nnc(-c2ccccc2)s1)/c1ccccc1 has an IC50 greater than 200 µM.

Cn1c([N+](=O)[O-])cnc1-c1nnc(N/N=C/c2ccc(Br)cc2)s1 showed an IC50 of 17 µM.

Molecule Cn1c([N+](=O)[O-])cnc1-c1nnc(N/N=C/c2ccc3c(c2)OCO3)s1 has an IC50 greater than 200 µM.

For COc1cccc(/C=N/Nc2nnc(-c3ncc([N+](=O)[O-])n3C)s2)c1O, the IC50 was greater than 200 µM.

Work on Cn1c([N+](=O)[O-])cnc1-c1nnc(N/N=C/c2ccc([N+](=O)[O-])cc2)s1 yielded an IC50 of 22 µM.

Cn1c([N+](=O)[O-])cnc1-c1nnc(N/N=C/c2ccccc2O)s1 gave an IC50 of 54.2 µM.

For COc1cc(/C=N/Nc2nnc(-c3ncc([N+](=O)[O-])n3C)s2)ccc1O, the IC50 was greater than 200 µM.

For Cn1c([N+](=O)[O-])cnc1-c1nnc(N/N=C/c2ccc(OC(F)(F)F)cc2)s1, the IC50 was greater than 200 µM.

For COc1ccc(/C=N/Nc2nnc(-c3ncc([N+](=O)[O-])n3C)s2)cc1, the IC50 was greater than 200 µM.

In the case of Oc1ccc(/C=N/Nc2nnc(-c3ccccc3)s2)cc1, the IC50 is reported as greater than 200 µM.

For Oc1ccccc1/C=N/Nc1nnc(-c2ccccc2)s1, the IC50 was greater than 200 µM.

Cn1c([N+](=O)[O-])cnc1-c1nnc(N/N=C\c2ccc(O)c(O)c2)s1 [BRAZILIZONE A] showed an IC50 of 5.3 µM.
